Experimental data from different studies.
Each line is one published result; the experiments were not run side by side.
Target: Serine/threonine-protein kinase Chk2 (CHEK2, Homo sapiens, UniProt O96017)

Structure (SMILES)	read-out	method	concentration	remaining binding [%]
Cc1cnc(Nc2ccc(C(=O)N3CCC(N4CCCC4)CC3)cc2)nc1-c1cc2ccccc2s1	binding	competition with immobilised ligand	1 µM	100
CN(CCCC(F)(F)F)c1nccc(-c2cnn3ncccc23)n1	binding		1 µM	99
Nc1ncc2c(n1)-c1c([nH]c3ccc(C#CC4CC4)cc13)CCCC2	binding	competition with immobilised ligand	1 µM	86
COc1cc(C(=O)N2CCC(N3CCN(C)CC3)CC2)ccc1Nc1ncc2c(n1)N(C)c1ccccc1C(=O)N2C	binding	competition with immobilised ligand	10 µM	66
O=C(c1ccc(Nc2ncc(Cl)c(-c3ccc(Cl)s3)n2)cc1)N1CCC(N2CCCC2)CC1	binding	competition with immobilised ligand	1 µM	87
c1cncc(-c2cccc(Nc3nccc(NC4CCCCC4)n3)c2)c1	binding	competition with immobilised ligand	10 µM	97
CNC(=O)[C@@H]1CC[C@@H](n2c(-c3ccc4cnccc4c3)nc3ccc(C(=O)NCc4cccc(C(N)=O)c4)cc32)C1	binding	competition with immobilised ligand	1 µM	100
CN(c1nccc(-c2cnn3ncccc23)n1)C1CC1	binding		1 µM	100
CC(C)(O)c1cncc(-c2nc3ccc(F)cc3n2C2CC2)c1	cell-free assay	competition with immobilised ligand	1 µM	100
NC(=O)c1nc(Nc2ccccc2)sc1NC(=O)C1CCCCC1	cell-free assay	competition with immobilised ligand	10 µM	2.7
O=C(NCC1CCOCC1)c1n[nH]cc1NC(=O)c1c(F)cccc1F	binding	competition with immobilised ligand	1 µM	97
CNC(=O)Nc1ccc2c(c1)CC[C@@]21OC(=O)N(CC(=O)N(Cc2ccc(F)cc2)[C@@H](C)C(F)(F)F)C1=O	cell-free assay	competition with immobilised ligand	1 µM	100
N[C@H]1CCN(c2nccc(-c3cnn4ncccc34)n2)C1	binding		1 µM	98
C=CC(=O)N1CCC(C(=O)NCC(=O)N2CCN(c3nc(-c4cnc(N)nc4C(F)F)nc(N4CCOCC4)n3)CC2)CC1	binding	competition with immobilised ligand	1 µM	88
Cn1nc(C(=O)NCc2ccc(C(=O)O)cc2)cc1-c1ccc2[nH]ccc2c1	cell-free assay	competition with immobilised ligand	0.1 µM	100
c1cnn2ncc(-c3ccnc(N4CCC45COC5)n3)c2c1	binding		1 µM	77
Cc1cc(-n2nc(Cc3cc(F)cc(C(F)(F)F)c3)nc2C)ccc1C(N)=O	cell-free assay	competition with immobilised ligand	1 µM	100
C[C@H]1CCN(c2nccc(-c3cnn4ncccc34)n2)C1	binding		1 µM	94
C[C@@]1(Cc2ccc(C#N)cc2)C(=O)N(c2cc(Cl)cc(Cl)c2)c2ncc(C(=O)NC3(c4nc(C5CCC5)no4)CC3)n21	cell-free assay	competition with immobilised ligand	1 µM	100
CN(C)c1nccc(-c2cnn3ncccc23)n1	binding		1 µM	100
CCCOc1ccc([C@@H]2[C@@H](C(=O)O)[C@H](c3ccc4c(c3)OCO4)CN2CC(=O)Nc2c(CC)cccc2CC)cc1	cell-free assay	competition with immobilised ligand	1 µM	98
O=C(c1ccc(Nc2ncc(Cl)c(-c3cc4ccccc4s3)n2)cc1)N1CCC(N2CCCC2)CC1	binding	competition with immobilised ligand	1 µM	82
COc1ccnn2ncc(-c3ccnc(N(C)C)n3)c12	binding		1 µM	87
CN(C)C(=O)Cn1cc(-c2nc(C3(c4ccc(-c5cnc(N)nc5)cc4)CC3)no2)cn1	cell-free assay	competition with immobilised ligand	1 µM	100
